Test results from ChEMBL document CHEMBL1121664, “(Acylaryloxy)acetic acid diuretics. 4. Indeno[5,4-b]furan-2-carboxylic acids” (1981).

Legend:
[1] = system: Rattus norvegicus; assay: Compound was tested for the oral natriuretic activity in female rats at the dose 81 mg/kg; mequiv of Na+ x 100 / cage; type: functional
Outline: (§1)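 Female Charles River rats (150–170 g) were kept overnight on a sugar diet with water ad libitum. Compound was dosed po in a final vehicle of 4% DMF in water with Tween 80, alongside concurrent vehicle placebo. Rats were housed three per metabolism cage and urine was collected over 0–5 h. Na+ is reported as mequiv ×100 per cage, as the geometric mean of three cages per dose.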

[2] = Compound was tested for the ratio of clearance of urate to clearance of inulin levels at 5 mg/kg in Chimpanzee; type: functional
Outline: (§2)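 GFR measured by iv pyrogen-free inulin. Inulin and urate clearances and Na+, K+, Cl- excretion rates measured by Auto Analyzer. Control values averaged over three 20-min periods. Compound given orally as aqueous solution via nasal catheter. Response is the mean of eight 15–20 min periods minus control, from single experiments.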

[3] = system: Pan troglodytes; assay: Compound was tested for the oral natriuretic activity in chimpanzee at the dose 5 mg/kg expressed as excretion rate in microequiv of Na+/min; type: functional; outline: as §2
[4] = system: Rattus norvegicus; assay: Compound was tested for the oral natriuretic activity in female rats at the dose 9 mg/kg; mequiv of Na+ x 100 / cage; type: functional; outline: as §1
[5] = system: Rattus norvegicus; assay: Compound was tested for the oral natriuretic activity in female rats at the dose 3 mg/kg; mequiv of Na+ x 100 / cage; type: functional; outline: as §1
[6] = system: Rattus norvegicus; assay: Compound was tested for the oral natriuretic activity in female rats at the dose 27 mg/kg; mequiv of Na+ x 100 / cage; type: functional; outline: as §1
[7] = system: Pan troglodytes; assay: Compound was tested for the oral diuretic activity in chimpanzee at the dose 0.1 mg/kg expressed as excretion rate in microequiv of K+/min; type: functional, Urine; outline: as §2
[8] = system: Pan troglodytes; assay: Compound was tested for the oral diuretic activity in chimpanzee at the dose 0.1 mg/kg expressed as excretion rate in microequiv of Cl-/min; type: functional, Urine; outline: as §2
[9] = system: Pan troglodytes; assay: Compound was tested for the oral natriuretic activity in chimpanzee at the dose 0.1 mg/kg expressed as excretion rate in microequiv of Na+/min; type: functional; outline: as §2
[10] = system: Pan troglodytes; assay: Compound was tested for the oral diuretic activity in chimpanzee at the dose 5 mg/kg expressed as excretion rate in microequiv of Cl-/min; type: functional, Urine; outline: as §2
[11] = system: Pan troglodytes; assay: Compound was tested for the oral diuretic activity in chimpanzee at the dose 5 mg/kg expressed as excretion rate in microequiv of K+/min; type: functional, Urine; outline: as §2
[12] = system: Pan troglodytes; assay: Compound was tested for the oral natriuretic activity in chimpanzee at 5 mg/kg by observing the excretion rates of sodium; µequiv of Na+/min

Row | SMILES | Excretion rate [1] | Ratio [2] | Excretion rate [3] | Excretion rate [4] | Excretion rate [5] | Excretion rate [6] | Excretion rate [10] | Excretion rate [11] | also measured
1 | CCC1C(=O)c2c(Cl)c(Cl)c3c(c2C1c1ccccc1)CC(C(=O)O)O3 (centres undefined) | 87 | 0.16 | 820 | 109 | 94 | 82 | – | – | –
2 | CCCC1Cc2c3c(c(C)c(C)c2C1=O)OC(C(=O)O)C3 (centres undefined) | – | 0.01 | 252 | – | – | – | – | – | –
3 | CCCC1Cc2c(c(C)c(C)c3oc(C(=O)O)cc23)C1=O (centres undefined) | 28 | 0.01 | 0 | 16 | 15 | 32 | – | – | –
4 | CC1(c2ccccc2)Cc2c3c(c(Cl)c(Cl)c2C1=O)O[C@H](C(=O)O)C3 (some centres undefined) | 388 | 0.09 | – | 267 | 189 | 281 | – | – | Excretion rate [7]: 88; Excretion rate [8]: 1532; Excretion rate [9]: 1305
5 | CC1(C2CCCC2)Cc2c3c(c(Cl)c(Cl)c2C1=O)O[C@@H](C(=O)O)C3 (some centres undefined) | 340 | -0.04 | 437 | 223 | 127 | 279 | 614 | 63 | –
6 | O=C(O)COc1cc2c(c(Cl)c1Cl)C(=O)C1(CCCC1)C2 | – | 0.14 | 321 | – | – | – | 399 | 42 | –
7 | CC1(C2CCCC2)Cc2cc(OCC(=O)O)c(Cl)c(Cl)c2C1=O (centres undefined) | – | 0.2 | 425 | – | – | – | 367 | 64 | –
8 | O=C(O)[C@H]1Cc2c3c(c(Cl)c(Cl)c2O1)C(=O)C1(CCCC1)C3 (stereo in doubt; 4d) | 432 | – | – | – | – | 349 | 1990 | 274 | Ratio ([2]; 5 mg/kg): 0; Excretion rate ([3]; 5 mg/kg): 1500; Excretion rate ([4]; 9 mg/kg): 323; Excretion rate ([5]; 3 mg/kg): 224
9 | NS(=O)(=O)c1cc(C(=O)O)c(NCc2ccco2)cc1Cl [FUROSEMIDE] | 244 | -0.02 | – | 7 | – | 125 | – | – | Excretion rate [12]: 1040 µequiv/min
10 | NS(=O)(=O)c1cc2c(cc1Cl)NCNS2(=O)=O [HYDROCHLOROTHIAZIDE] | – | – | 144 | 112 | – | – | 198 | 73 | –
11 | CC1(c2ccccc2)Cc2cc(OCC(=O)O)c(Cl)c(Cl)c2C1=O (centres undefined) [INDACRINONE] | 189 | 0.38 | 409 | 97 | 86 | 129 | 539 | 108 | –
12 | CCCN(CCC)S(=O)(=O)c1ccc(C(=O)O)cc1 [PROBENECID] | – | 0.05 | – | – | – | – | – | – | –
